Experimental data as given in ChEMBL document CHEMBL5247621, “From dopamine 4 to sigma 1: Synthesis, SAR and biological characterization of a piperidine scaffold of σ1 modulators” (Eur J Med Chem, 2022).

How the values were obtained:
[1] = molecular target: T1, Sigma non-opioid intracellular receptor 1 (Homo sapiens, UniProt Q99720); experiment: Displacement of [3H] Pentazocine from sigma 1 receptor in HEK293 cell membrane; format: cell membranes; conditions: read-out: Ki
[2] = molecular target: T2, D(4) dopamine receptor (Homo sapiens) (UniProt P21917); experiment: Displacement of [3H]N-methylspiperone from D4 receptor in HEK293 cell membrane assessed as inhibition constant at 10 uM relative to control; format: cell membranes; design: scale not given: the % may be the effect or the level left
T2 sequence (whole entry): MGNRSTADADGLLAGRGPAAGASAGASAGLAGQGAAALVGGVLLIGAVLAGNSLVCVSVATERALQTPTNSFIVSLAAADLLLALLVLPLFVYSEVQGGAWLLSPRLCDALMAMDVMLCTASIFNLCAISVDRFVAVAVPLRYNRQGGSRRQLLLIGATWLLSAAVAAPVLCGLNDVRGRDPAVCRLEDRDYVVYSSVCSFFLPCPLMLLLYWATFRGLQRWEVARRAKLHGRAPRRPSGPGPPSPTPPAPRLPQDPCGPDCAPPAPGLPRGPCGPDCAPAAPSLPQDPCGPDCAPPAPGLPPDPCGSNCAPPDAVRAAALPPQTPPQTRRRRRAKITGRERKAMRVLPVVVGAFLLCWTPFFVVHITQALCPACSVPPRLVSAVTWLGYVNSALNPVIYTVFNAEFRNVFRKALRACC

[3] = Plasma protein binding in mouse assessed as unbound fraction; format: ADME
How it was run: (§1)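 Plasma protein binding by equilibrium dialysis in human or mouse plasma, reported as fraction unbound (fu).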

[4] = molecular target: Sigma intracellular receptor 2 (Homo sapiens, UniProt Q5BJF2); experiment: Displacement of [3H]DTG from sigma-2 receptor in HEK293 cell membrane assessed as inhibition constant; format: cell membranes
Sequence of Sigma intracellular receptor 2 (Q5BJF2 whole entry): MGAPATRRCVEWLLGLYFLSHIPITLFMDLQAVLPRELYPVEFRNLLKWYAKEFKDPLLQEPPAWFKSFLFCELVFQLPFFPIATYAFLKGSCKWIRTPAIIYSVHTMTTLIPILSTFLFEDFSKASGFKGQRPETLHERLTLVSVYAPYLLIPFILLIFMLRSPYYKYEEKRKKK
How it was run: (§2)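 Competitive radioligand binding in membranes harvested from HEK293 cells, with one radioligand per target: [3H]N-methylspiperone for D2, D3 and D4; [3H]SCH23390 for D1 and D5; [3H]pentazocine for σ1; [3H]DTG for σ2. Ki derived from inhibition of binding, each run in triplicate.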

D(1A) dopamine receptor = D(1A) dopamine receptor (Homo sapiens, UniProt P21728); experiment: Displacement of [3H]SCH23390 from D1 receptor in HEK293 cell membrane assessed as inhibition constant; format: cell membranes; how it was run: as §2
Sequence of D(1A) dopamine receptor (P21728 whole entry): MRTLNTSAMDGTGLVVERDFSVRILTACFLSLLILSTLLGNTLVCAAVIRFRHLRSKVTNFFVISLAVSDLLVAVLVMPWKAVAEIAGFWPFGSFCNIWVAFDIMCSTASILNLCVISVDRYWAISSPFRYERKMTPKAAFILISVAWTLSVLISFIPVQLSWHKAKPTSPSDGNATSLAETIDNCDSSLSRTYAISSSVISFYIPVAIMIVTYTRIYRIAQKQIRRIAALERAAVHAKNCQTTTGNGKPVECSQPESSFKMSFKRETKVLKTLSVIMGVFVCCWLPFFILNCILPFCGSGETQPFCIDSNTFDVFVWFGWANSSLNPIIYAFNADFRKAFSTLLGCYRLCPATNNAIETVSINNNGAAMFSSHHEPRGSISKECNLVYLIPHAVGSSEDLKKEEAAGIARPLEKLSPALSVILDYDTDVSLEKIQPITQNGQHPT

[5] = Plasma protein binding in human assessed as unbound fraction; format: ADME, cell-free; how it was run: as §1
D(4) dopamine receptor = molecular target: T3, D(4) dopamine receptor (Homo sapiens, UniProt P21917); experiment: Displacement of [3H]N-methylspiperone from D4 receptor in HEK293 cell membrane; format: cell membranes; conditions: read-out: Ki
T3 sequence (P21917 whole entry): T2 sequence (whole entry)

[6] = Ratio of total drug concentration in mouse brain to plasma at 5 mg/kg, ip measured after 5 hrs; format: ADME, organism-based
How it was run: (§3)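 Mice received 5 mg/kg IP in 10% DMSO/10% Cremophor EL/30% PEG400/50% water. Kp is total brain concentration divided by total plasma concentration, taken at 1 h and 5 h post-dose.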

[7] = Tmax in mouse plasma at 5 mg/kg, ip measured after 24 hrs; format: ADME, organism-based; conditions: in vivo
How it was run: (§4)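 Discrete mouse study, single intraperitoneal dose of 5 mg/kg in 10% DMSO/10% Cremophor EL/30% PEG400/50% water. Plasma and brain concentrations followed over 24 h. Parameters estimated by non-compartmental analysis.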

[8] = Mean residence time in mouse brain at 5 mg/kg, ip measured after 24 hrs; format: ADME, organism-based; conditions: in vivo; how it was run: as §4
[9] = Ratio of total drug concentration in mouse brain to plasma at 5 mg/kg, ip measured after 1 hr; format: ADME, organism-based; how it was run: as §3
[10] = Ratio of free drug concentration in mouse brain to plasma at 5 mg/kg, ip measured after 5 hrs; format: ADME, organism-based; conditions: read-out: K(p,uu,brain)
How it was run: (§5)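 Mice received 5 mg/kg IP in 10% DMSO/10% Cremophor EL/30% PEG400/50% water. Kp,uu is free brain over free plasma concentration at 1 h and 5 h. Free levels are corrected with unbound fractions measured in mouse plasma protein binding and in mouse brain homogenate binding.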

[11] = Half life in mouse brain at 5 mg/kg, ip measured after 24 hrs; format: ADME, organism-based; conditions: in vivo; how it was run: as §4
[12] = Half life in mouse plasma at 5 mg/kg, ip measured after 24 hrs; format: ADME, organism-based; conditions: in vivo; how it was run: as §4
[13] = molecular target: T1, Sigma non-opioid intracellular receptor 1; experiment: Binding affinity to sigma 1 receptor in human Jurkat cells; format: cell-based
[14] = AUC(infinity) in mouse plasma at 5 mg/kg, ip measured after 24 hrs; format: ADME, organism-based; design: dose 5 mg/kg, time 24 hrs, route ip; conditions: in vivo; how it was run: as §4
[15] = Cmax in mouse brain at 5 mg/kg, ip measured after 24 hrs; format: ADME, organism-based; design: time 24 hrs, dose 5 mg/kg, route ip; how it was run: as §4
[16] = Tmax in mouse brain at 5 mg/kg, ip measured after 24 hrs; format: ADME, organism-based; conditions: in vivo; how it was run: as §4
[17] = Cmax in mouse plasma at 5 mg/kg, ip measured after 24 hrs; format: ADME, organism-based; design: dose 5 mg/kg, time 24 hrs, route ip; conditions: in vivo; how it was run: as §4
[18] = Mean residence time in mouse plasma at 5 mg/kg, ip measured after 24 hrs; format: ADME, organism-based; conditions: in vivo; how it was run: as §4
[19] = AUC(infinity) in mouse brain at 5 mg/kg, ip measured after 24 hrs; format: ADME, organism-based; design: dose 5 mg/kg, time 24 hrs, route ip; how it was run: as §4
[20] = Ratio of free drug concentration in mouse brain to plasma at 5 mg/kg, ip measured after 1 hr; format: ADME, organism-based; how it was run: as §5
[21] = molecular target: T1, Sigma non-opioid intracellular receptor 1; experiment: Displacement of [3H] Pentazocine from sigma 1 receptor in HEK293 cell membrane assessed as inhibition constant relative to control; format: cell membranes; design: scale not given: the % may be the effect or the level left; how it was run: as §2
D(1B) dopamine receptor = D(1B) dopamine receptor (Homo sapiens, UniProt P21918); experiment: Displacement of [3H]SCH23390 from D5 receptor in HEK293 cell membrane assessed as inhibition constant; format: cell membranes; how it was run: as §2
Sequence of D(1B) dopamine receptor (P21918 whole entry): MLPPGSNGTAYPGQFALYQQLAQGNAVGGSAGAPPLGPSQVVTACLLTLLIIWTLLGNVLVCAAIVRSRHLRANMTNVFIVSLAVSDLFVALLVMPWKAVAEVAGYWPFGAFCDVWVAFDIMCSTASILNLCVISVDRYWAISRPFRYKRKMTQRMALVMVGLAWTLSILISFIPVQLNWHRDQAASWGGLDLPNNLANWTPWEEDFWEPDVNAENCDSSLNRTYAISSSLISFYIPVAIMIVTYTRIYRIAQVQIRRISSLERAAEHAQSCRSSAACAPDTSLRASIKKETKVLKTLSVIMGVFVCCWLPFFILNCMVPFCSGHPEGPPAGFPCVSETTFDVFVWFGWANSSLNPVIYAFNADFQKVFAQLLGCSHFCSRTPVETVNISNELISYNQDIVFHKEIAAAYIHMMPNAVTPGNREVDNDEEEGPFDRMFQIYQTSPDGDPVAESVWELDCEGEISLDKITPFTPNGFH

[22] = Intrinsic clearance in human liver microsomes; format: ADME, Microsome; conditions: read-out: CLH
How it was run: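 Intrinsic clearance measured in human liver microsomes. Hepatic clearance predicted from it with the well-stirred organ model, binding terms excluded.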

T1 sequence (Q99720 whole entry): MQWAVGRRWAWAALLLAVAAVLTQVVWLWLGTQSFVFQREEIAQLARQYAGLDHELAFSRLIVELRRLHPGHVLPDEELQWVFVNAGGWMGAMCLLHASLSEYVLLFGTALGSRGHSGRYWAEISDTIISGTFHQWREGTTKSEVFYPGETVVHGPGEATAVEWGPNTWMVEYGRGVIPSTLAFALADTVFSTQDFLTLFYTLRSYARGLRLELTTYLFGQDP

Row | Compound | Ki [1] [nM] | Activity [2] [%] | Ki [4] [nM] | Ki (D(1A) dopamine receptor) [nM] | Ki (D(4) dopamine receptor) [nM] | also measured
1 | Fc1cc(COC2CCN(Cc3cn4ccccc4n3)CC2)ccc1Cl | 2.3 | – | – | – | – | –
2 | Cc1cccc(CO[C@H]2CCCN(Cc3ccc4c(cnn4C)c3)C2)n1 | 1280 | 23 | – | – | – | –
3 | Cc1ccccc1CO[C@H]1CCCN(Cc2ccc3c(cnn3C)c2)C1 | 37 | 65 | 239 | > 10000 | – | Fu [3]: 8.8%; Fu [5]: 4.3%
4 | Cc1c(Cl)cccc1NC(=O)CN1CCC2(CCCN2Cc2ccc(F)c(F)c2)C1 (stereo not given) | 14 | – | 43 | > 10000 | 1700 | –
5 | Cn1cnc2cc(CN3CCC(OCc4cccc(C(F)(F)F)c4)CC3)ccc21 | 12 | – | – | – | – | –
6 | Cc1c(Cl)cccc1NC(=O)CN1CCC(OCc2ccc(Cl)c(F)c2)CC1 | 97 | – | – | – | – | –
7 | COc1ccc(CN2CCO[C@H](COc3ccccc3)C2)cc1F | 41 | – | – | – | 5 | –
8 | Fc1cc(COC2CCN(Cc3ccc4[nH]cnc4c3)CC2)ccc1Cl | 3.1 | – | 70 | > 10000 | 1160 | Kp at 5 h [6]: 2.4; Tmax [7]: 0.67 h; MRT [8]: 8.3 h; Kp [9]: 4.94; Kp uu at 5 h [10]: 4.88; t1/2 [11]: 6.88 h; t1/2 [12]: 3.68 h; Ki [13]: 3.9 nM; AUC [14]: 2225 ng·h/mL; Cmax [15]: 1890 ng/mL; Tmax [16]: 1.67 h; Cmax [17]: 401 ng/mL; MRT [18]: 4.54 h; AUC(0-inf) [19]: 13900 ng·h/mL; K(p,uu,brain) [20]: 2.43
9 | Cc1csc(OC[C@@H]2CN(Cc3cn4ccccc4n3)CCO2)n1 | – | – | – | – | 1560 | Activity [21]: 6%
10 | Cc1cccc(CO[C@H]2CCCN(Cc3cn4ccccc4n3)C2)n1 | – | 23 | – | – | – | Activity [21]: 39%
11 | Fc1ccc(CN2CCCC23CCN(Cc2cn4ccccc4n2)C3)cc1F (stereo not given) | 3.6 | -0.7 | 23 | > 10000 | – | Fu [3]: 30.2%; Fu [5]: 2.7%
12 | FC(F)(F)c1cccc(COC2CCN(Cc3ccc4[nH]cnc4c3)CC2)c1 | – | – | 73 | > 10000 | – | Ki (D(1B) dopamine receptor): > 10000 nM
13 | Cn1ncc2cc(CN3CCO[C@H](COc4ccc(F)c(F)c4)C3)ccc21 | 23 | – | – | – | 28 | –
14 | Fc1cc(COC2CCN(Cc3ccc4[nH]ncc4c3)CC2)ccc1Cl | 0.7 | – | – | – | – | CLint scaled [22]: 26.3 mL/min/kg; Fu [3]: 6.5%; Fu [5]: 7%
15 | Cn1cnc2cc(CN3CCC(OCc4ccc(Cl)c(F)c4)CC3)ccc21 | 31 | 48 | – | – | – | Fu [3]: 75%; Fu [5]: 13%
16 | Cc1cccc(CO[C@H]2CCCN(Cc3cc4ccc(Cl)cc4[nH]3)C2)n1 | 52 | – | – | – | – | –
